Data set [1] is described as follows: melting temperature; fluorescence melt of hairpins on a sequencing array, two-state fit, raised by 9.35 °C to match UV melts. The conditions noted are these: sodium 0.088 M. In a few lines: (§1)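 With Cy3 and quencher oligos annealed, library hairpins on a sequenced MiSeq flow cell were imaged for Cy3 fluorescence in 50 mM Na-HEPES pH 8.0, 25 mM NaCl, in 2.5 °C steps up to 60 °C. Melting temperature and folding enthalpy were derived from bootstrapped two-state fits of signals normalised to pre-quench Cy3 and to control constructs. Four replicates were combined by inverse variance, with fitted temperatures raised by 9.35 °C to match UV melts.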

The nature of data set [2]: folding enthalpy; higher = less favourable; fluorescence melt of hairpins on a sequencing array, two-state fit. The note with it: sodium 0.088 M. In a few lines:
as §1

Turning to GGGGTACGAAAGTAGCCC (((.(((....))).))), in data set [1], the Tm turned out to be 67.7 °C. Besides, in data set [2], the folding enthalpy was -42.7 kcal/mol.
The matching figures for GATCACGTGCGTGATC ((((((....)))))): 59.7 °C and -45.1 kcal/mol.
On to GTGCGGGGAAACCCGCGC (.(((((....))))).), for which, in data set [1], the Tm stood at 67.2 °C. For the same sequence, in data set [2], the folding enthalpy was -16.1 kcal/mol.
With GCTGGGCGAAAGCCTAGC (((.(((....))).))), in data set [1], the Tm stood at 66.2 °C. The folding enthalpy in data set [2] is -31.5 kcal/mol.
On to GGTGGCGAAAGCCTAACC ((((((....)))..))), for which the Tm in data set [1] came out at 43.7 °C. Also, the folding enthalpy in data set [2] is -16.5 kcal/mol.
In the case of CGATTCGGAAACGATTCG (((.(((....))).))), the Tm in data set [1] was determined as 45.8 °C. Besides, the folding enthalpy in data set [2] is -33.2 kcal/mol.
As to GATCACAAGAGTGATC ((((((....)))))), the Tm in data set [1] is 54.5 °C. For the same sequence, the folding enthalpy in data set [2] is -33.1 kcal/mol.
The corresponding values for GGAATCGGAAACGATTCC (((((((....))))))) are 66.1 °C and -43.2 kcal/mol.
The matching figures for GTGTCCTCGAAAGAGCAC (((..(((....)))))): 36 °C and -14.5 kcal/mol.
Regarding CGTGCGGAAACGCGCACG ((((((....)))..))), in data set [1], the Tm came to 64 °C. The folding enthalpy in data set [2] was -34.2 kcal/mol.
As to GCTAGCGAAAGCTCAGC ((((((....))).))), in data set [1], the Tm stood at 48.9 °C. Moreover, in data set [2], the folding enthalpy is -19.6 kcal/mol.
Turning to GGTTGACGAAAGTCTACC (((.(((....))).))), the Tm in data set [1] stood at 53.8 °C. Moreover, in data set [2], the folding enthalpy is -33.1 kcal/mol.
The corresponding values for GACCGCGGAAACGCGATC ((.((((....)))).)) are 50.7 °C and -14.8 kcal/mol.
Consider GATCTCTAGTGAGATC ((((((....)))))), for which, in data set [1], the Tm is 50.3 °C. The folding enthalpy in data set [2] is -36.9 kcal/mol.
The matching figures for GGTCGCGGAAACGCGGTC (..((((....))))..): 47.4 °C and -13.2 kcal/mol.
For the sequence GAGAATGAAAATTCTC ((((((....)))))), in data set [1], the Tm came out at 46 °C. For the same sequence, the folding enthalpy in data set [2] was -31.8 kcal/mol.
GTGATCGAAAGATACCAC ((((((....)))..))): the Tm in data set [1] is 26.6 °C. In addition, the folding enthalpy in data set [2] is -10.5 kcal/mol.
As to GAGTGCGAAAGCAGTCTC ((((((....)))..))), the Tm in data set [1] turned out to be 58.1 °C. For the same sequence, the folding enthalpy in data set [2] is -23.7 kcal/mol.
As for GGATGTGGAAACGCATCC (((((.(....).))))), the Tm in data set [1] was 52.2 °C. Also, the folding enthalpy in data set [2] is -41.4 kcal/mol.
As to CGCGGACGAATCCGCG ((((((....)))))), in data set [1], the Tm was found to be 68.5 °C. Further, the folding enthalpy in data set [2] was -33.2 kcal/mol.
As to GCTATCGAAAGATGCAGC ((((((....)))..))), the Tm in data set [1] was determined as 35.8 °C. Moreover, in data set [2], the folding enthalpy is -18.3 kcal/mol.
As for GCCGCGCGAAAGCGCCGC ((.((((....)))).)), in data set [1], the Tm amounted to 59.7 °C. In addition, the folding enthalpy in data set [2] is -16.6 kcal/mol.
On to GACTCCGGAAACGAAGTC ((((.((....)).)))), for which the Tm in data set [1] is 37.1 °C. For the same sequence, in data set [2], the folding enthalpy was -29.4 kcal/mol.
Regarding GCTCCAACGAAAGTTAGC (((..(((....)))))), the Tm in data set [1] was determined as 27.9 °C. Besides, in data set [2], the folding enthalpy was -11.8 kcal/mol.
As to GACGTTGGAAACAGTGTC (((..((....))..))), the Tm in data set [1] was found to be 31.2 °C. The folding enthalpy in data set [2] is -14.1 kcal/mol.
For the sequence GGAGAACGAAAGTTTCC (((.(((....)))))), the Tm in data set [1] stood at 33.4 °C. Further, the folding enthalpy in data set [2] is -19.7 kcal/mol.
With GATTACGAAAGTAGATC ((((((....))).))), the Tm in data set [1] was 29 °C. The folding enthalpy in data set [2] was -19 kcal/mol.
Regarding GCTCCACGAAAGTGCAGC (((.(((....))).))), in data set [1], the Tm was found to be 46.2 °C. The folding enthalpy in data set [2] was -22.1 kcal/mol.
The matching figures for GCGTGCGAAAGCACTCGC ((((((....)))..))): 51.5 °C and -12.4 kcal/mol.
The matching figures for GTCCTCGGAAACGAGAAC ((.((((....)))).)): 39.7 °C and -20.7 kcal/mol.
Consider GCGATGGGAAACCATCAC (.(((((....))))).), for which the Tm in data set [1] came to 43.1 °C. Besides, in data set [2], the folding enthalpy is -15.9 kcal/mol.
The matching figures for GCAAAAGGAAACTCTTGC ((((.((....)).)))): 27.4 °C and -10.8 kcal/mol.
On to GTGCTCGAAAGAGGGCAC ((((((....)))..))), for which the Tm in data set [1] was found to be 48.9 °C. Also, the folding enthalpy in data set [2] is -22.9 kcal/mol.
The matching figures for GCCGAGCGAAAGCCAGGC (((..((....))..))): 62.7 °C and -24 kcal/mol.
For the sequence GGAGCAGGAAACCGCTCC (((((.(....).))))), in data set [1], the Tm was 55.2 °C. Besides, the folding enthalpy in data set [2] was -34.1 kcal/mol.
The corresponding values for GATGTACCGAAAGGTATC (((..(((....)))))) are 32.2 °C and -14 kcal/mol.
As to GACCCCGGAAACGGGGCC (.(((((....))))).), the Tm in data set [1] was 53.6 °C. Also, in data set [2], the folding enthalpy was -12.9 kcal/mol.
As to GTAATCGGAAACGATTGC (.(((((....))))).), the Tm in data set [1] stood at 48.2 °C. The folding enthalpy in data set [2] was -25.6 kcal/mol.
Take GATCTTCCTAAAGATC ((((((....)))))): the Tm in data set [1] worked out at 43.7 °C. Moreover, in data set [2], the folding enthalpy is -31.7 kcal/mol.
For the sequence GCACACCGAAAGGTTGC (((.(((....)))))), the Tm in data set [1] is 53.6 °C. The folding enthalpy in data set [2] is -28.6 kcal/mol.
With GATTACCGAAAGGTCATC (((.(((....))).))), the Tm in data set [1] worked out at 38.2 °C. Besides, the folding enthalpy in data set [2] was -28.8 kcal/mol.
Consider GATCATTGTCATGATC ((((((....)))))), for which, in data set [1], the Tm came to 46.2 °C. Moreover, the folding enthalpy in data set [2] is -31.7 kcal/mol.
In the case of GGCCCATCGAAAGATGCC (((..(((....)))))), the Tm in data set [1] is 34.6 °C. Further, the folding enthalpy in data set [2] was -12.4 kcal/mol.
Turning to GCATAGCGAAAGCTTAGC ((..(((....)))..)), in data set [1], the Tm turned out to be 41.6 °C. The folding enthalpy in data set [2] was -16.2 kcal/mol.
Consider GGACGTGGAAACGCGTTC (.(((.(....).))).), for which the Tm in data set [1] was found to be 44.3 °C. Besides, in data set [2], the folding enthalpy is -24.2 kcal/mol.
As for GAACCCCCGAAAGGGTTC (((..(((....)))))), the Tm in data set [1] stood at 55 °C. The folding enthalpy in data set [2] is -24 kcal/mol.
GATCTGCGCCAGATC ((((((...)))))): the Tm in data set [1] came to 50.8 °C. For the same sequence, the folding enthalpy in data set [2] is -35.3 kcal/mol.
The corresponding values for GTCCATCGAAAGATGAC (((.(((....)))))) are 42.5 °C and -16.9 kcal/mol.
The corresponding values for GGGATGAAAATCCC (((((....))))) are 56.5 °C and -28.8 kcal/mol.
Take GTTTGCGAAAGCAATAAC ((((((....)))..))): the Tm in data set [1] came out at 34.5 °C. Further, the folding enthalpy in data set [2] was -12.6 kcal/mol.
The matching figures for GGCGAACGAAAGTTGGCC (((.(((....))).))): 59 °C and -42.5 kcal/mol.
Take AAAGCGAAAGCTTT (((((....))))): the Tm in data set [1] turned out to be 63.4 °C. The folding enthalpy in data set [2] was -15.5 kcal/mol.
With GATCAGCCAACTGATC ((((((....)))))), in data set [1], the Tm is 49.6 °C. In addition, the folding enthalpy in data set [2] was -33.8 kcal/mol.
GCTGCAGGAAACTGTGGC ((..(((....)))..)): in data set [1], the Tm is 46.5 °C. The folding enthalpy in data set [2] is -25.8 kcal/mol.
As to GTCAGGGGAAACCCTGGC (.(((((....))))).), in data set [1], the Tm came to 53.6 °C. For the same sequence, the folding enthalpy in data set [2] was -27.7 kcal/mol.
The corresponding values for GTTATGGGAAACTATAAC (((((.(....).))))) are 34.6 °C and -23.8 kcal/mol.
GCGTACGGAAACGTGTGC ((..(((....)))..)): in data set [1], the Tm was 44.7 °C. The folding enthalpy in data set [2] is -29.1 kcal/mol.
Consider GTCTGCGAAAGCACGAC ((((((....))).))), for which the Tm in data set [1] worked out at 50.2 °C. Further, the folding enthalpy in data set [2] is -21.5 kcal/mol.
GAGTGCGAAAGCAACCTC ((((((....)))..))): in data set [1], the Tm amounted to 37.7 °C. In data set [2], the folding enthalpy was -13.5 kcal/mol.
With GAAGACGAAAGTCAATTC ((((((....)))..))), the Tm in data set [1] was found to be 32.9 °C. Besides, in data set [2], the folding enthalpy was -15.5 kcal/mol.
In the case of GATGACGGAAACGTCGTC ((.((((....)))).)), in data set [1], the Tm came to 52.8 °C. Besides, the folding enthalpy in data set [2] was -43.3 kcal/mol.
The corresponding values for GGATCCGAAAGGAATCC ((((((....))).))) are 50.8 °C and -31.7 kcal/mol.
The matching figures for GGTTAGCGAAAGCTTACC (((.(((....))).))): 52 °C and -23.2 kcal/mol.
On to GATCTTGACAAGATC ((((((...)))))), for which the Tm in data set [1] came out at 46.1 °C. For the same sequence, in data set [2], the folding enthalpy is -38.6 kcal/mol.
The matching figures for GGTCAAACGAAAGTTACC (((..(((....)))))): 30.3 °C and -15.1 kcal/mol.
Turning to GTTGGGGGAAACTCCAAC (((((.(....).))))), in data set [1], the Tm is 50.4 °C. Besides, the folding enthalpy in data set [2] is -41.2 kcal/mol.
With TTCGAGAAATCGAA (((((....))))), the Tm in data set [1] was 37.9 °C. The folding enthalpy in data set [2] was -12.4 kcal/mol.
Consider GGGCGGTCGAAAGACCCC (((..(((....)))))), for which, in data set [1], the Tm was 53.9 °C. In addition, in data set [2], the folding enthalpy is -15.3 kcal/mol.
Consider GATCCTGTAGAGGATC ((((((....)))))), for which, in data set [1], the Tm is 55.5 °C. Further, in data set [2], the folding enthalpy is -36 kcal/mol.
The corresponding values for GATAGCGGAAACGCTATC (((((((....))))))) are 65.7 °C and -34.4 kcal/mol.
Take GAATGGAAACATTC (((((....))))): in data set [1], the Tm was 40.6 °C. Moreover, in data set [2], the folding enthalpy was -24.9 kcal/mol.
Take GCATTCGAAAGAACATGC ((((((....)))..))): the Tm in data set [1] is 33 °C. In data set [2], the folding enthalpy was -15.8 kcal/mol.
Take GATATGGGAAACCACATC (((.(((....))).))): the Tm in data set [1] came to 28.4 °C. The folding enthalpy in data set [2] is -15 kcal/mol.
Consider GCGAATTCTCGC ((((....)))), for which the Tm in data set [1] was found to be 47.9 °C. Further, the folding enthalpy in data set [2] is -19.6 kcal/mol.
